Series [1] concerns the target T1, Fatty-acid amide hydrolase 1 (Homo sapiens) (UniProt O00519).
T1 sequence (whole entry): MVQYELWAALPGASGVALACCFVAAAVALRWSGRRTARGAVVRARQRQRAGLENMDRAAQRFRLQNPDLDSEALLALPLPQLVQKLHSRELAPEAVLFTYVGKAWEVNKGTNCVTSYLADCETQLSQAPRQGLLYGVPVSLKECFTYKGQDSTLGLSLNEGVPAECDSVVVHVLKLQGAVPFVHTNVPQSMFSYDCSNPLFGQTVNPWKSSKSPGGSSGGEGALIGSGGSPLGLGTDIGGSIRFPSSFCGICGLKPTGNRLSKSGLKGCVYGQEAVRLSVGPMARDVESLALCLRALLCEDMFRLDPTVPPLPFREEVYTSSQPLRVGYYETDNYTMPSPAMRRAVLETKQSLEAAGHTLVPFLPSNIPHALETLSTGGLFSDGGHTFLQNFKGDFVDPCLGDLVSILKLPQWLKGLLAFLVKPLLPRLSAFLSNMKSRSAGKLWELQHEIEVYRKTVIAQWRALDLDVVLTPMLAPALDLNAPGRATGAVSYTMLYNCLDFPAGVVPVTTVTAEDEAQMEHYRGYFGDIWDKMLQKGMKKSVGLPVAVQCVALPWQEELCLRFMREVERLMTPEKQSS
The series is described as follows: Inhibition of FAAH in human brain at 10 uM in presence of FP-rhodamine by competitive activity-based protein profiling method. Type of series: tissue-based. Summed up: (§1)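 Competitive ABPP on human and mouse brain, liver and heart proteomes (membrane and soluble fractions), exposed to compound at 10 or 100 μM or to DMSO. Serine hydrolases were then labeled with FP-rhodamine. Gels were read by fluorescence scanning, and loss of band labeling (FAAH or other hydrolases by kDa) was judged.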

Series [2] concerns the target T2, Fatty-acid amide hydrolase 1 (Mus musculus) (UniProt O08914).
T2 sequence (whole entry): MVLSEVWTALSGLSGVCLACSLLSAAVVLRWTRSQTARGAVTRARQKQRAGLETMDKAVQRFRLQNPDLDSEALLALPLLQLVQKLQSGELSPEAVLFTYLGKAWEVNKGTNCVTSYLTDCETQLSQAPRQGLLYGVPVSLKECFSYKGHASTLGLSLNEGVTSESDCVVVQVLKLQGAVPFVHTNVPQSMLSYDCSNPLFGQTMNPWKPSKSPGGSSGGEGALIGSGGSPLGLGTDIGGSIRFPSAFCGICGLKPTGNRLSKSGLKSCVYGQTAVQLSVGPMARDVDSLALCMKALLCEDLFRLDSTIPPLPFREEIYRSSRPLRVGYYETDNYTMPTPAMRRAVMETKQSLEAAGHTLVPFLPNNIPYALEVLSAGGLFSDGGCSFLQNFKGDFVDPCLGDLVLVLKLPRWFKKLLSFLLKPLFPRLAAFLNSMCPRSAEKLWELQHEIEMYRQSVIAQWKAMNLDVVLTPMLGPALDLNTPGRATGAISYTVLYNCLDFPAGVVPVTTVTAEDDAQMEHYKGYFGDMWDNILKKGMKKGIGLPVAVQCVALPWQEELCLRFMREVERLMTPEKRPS
The series is described as follows: Inhibition of FAAH in mouse brain at 10 uM in presence of FP-rhodamine by competitive activity-based protein profiling method. The series is classed as tissue-based. The procedure, abridged:
as §1

Series [3] can be described thus: Plasma concentration in rat at 1 mg/kg, po administered for 4 hrs by LC/MS analysis. The series is classed as ADME, organism-based. The procedure, abridged:
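Male Sprague-Dawley rats received a single oral dose of 1 mg/kg. Plasma (ng/ml) and brain (ng/g tissue) drug levels were measured at 1, 2, 4, 8 and 24 h after dosing.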

Series [4] deals with T3, Fatty-acid amide hydrolase 1 (Rattus norvegicus) (UniProt P97612).
T3 sequence (whole entry): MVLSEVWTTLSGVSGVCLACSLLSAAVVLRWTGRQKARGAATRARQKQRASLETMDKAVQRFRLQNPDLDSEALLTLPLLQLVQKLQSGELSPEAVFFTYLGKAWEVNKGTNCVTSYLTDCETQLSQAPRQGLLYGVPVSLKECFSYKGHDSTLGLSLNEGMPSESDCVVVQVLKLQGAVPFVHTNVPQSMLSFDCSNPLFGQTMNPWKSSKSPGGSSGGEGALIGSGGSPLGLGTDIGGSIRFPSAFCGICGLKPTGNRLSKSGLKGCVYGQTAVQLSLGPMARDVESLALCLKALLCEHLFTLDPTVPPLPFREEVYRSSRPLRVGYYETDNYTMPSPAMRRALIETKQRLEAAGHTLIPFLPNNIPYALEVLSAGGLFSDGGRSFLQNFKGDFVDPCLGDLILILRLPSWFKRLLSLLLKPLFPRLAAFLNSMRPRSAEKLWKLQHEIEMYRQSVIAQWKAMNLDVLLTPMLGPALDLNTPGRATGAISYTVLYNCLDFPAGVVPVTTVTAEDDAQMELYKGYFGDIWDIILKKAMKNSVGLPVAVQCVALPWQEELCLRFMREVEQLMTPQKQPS
The series is described as follows: In vivo inhibition of FAAH in CFA induced Sprague-Dawley rat brain at 0.1 to 10 mg/kg, po relative to control. The series is classed as functional, organism-based. As to conditions: dose 0.1-10 mg/kg. The procedure, abridged:
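Brain and blood leukocyte membrane fractions from CFA rats after oral dosing. FAAH activity measured with 3H-labeled AEA substrate, quantifying released 3H-ethanolamine; n = 3 rats/group. Time course sampled at 1, 2, 4, 8, 24 h after 1 mg/kg.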

Series [5] can be described thus: Brain concentration in CFA induced Sprague-Dawley rat at 0.1 mg/kg, po by LC/MS analysis. Type of series: ADME, organism-based. Conditions: in vivo, read-out: Ct.
Series [6] concerns the target T3, Fatty-acid amide hydrolase 1 (Rattus norvegicus). Kind of series: In vivo inhibition of FAAH in CFA induced Sprague-Dawley rat plasma assessed as elevation of PEA level at 1 mg/kg, po measured for 1 to 24 hrs. Type of series: functional, organism-based. As to conditions: time 1-24 hrs.
In series [7] the test system is Rattus norvegicus. Kind of series: Antihyperalgesic activity in MIA induced Sprague-Dawley rat assessed as effect on pain behaviour in contralateral knee joint at 0.3 to 3 mg/kg, po administered once daily for 3 consecutive days. The series is classed as functional, organism-based. As to conditions: dose 0.3-3 mg/kg, time 3.0 day. The procedure, abridged:
(§2)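 Male Sprague-Dawley rats (220–270 g), isoflurane-anesthetized, given 2 mg MIA in 0.9% saline (50 μl) intra-articular into the knee. From day 14, oral dosing at 10 ml/kg once daily for 3 days in 4% 2-hydroxypropyl-β-cyclodextrin/1% ethanol in 0.01 M HCl. Celecoxib 30 mg/kg in 0.5% methylcellulose twice daily. Joint compression threshold by digital Randall-Selitto at 2 and 4 h postdose on days 1 and 3; n = 10/group.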

Series [8] relates to Rattus norvegicus. Kind of series: Antihyperalgesic activity in MIA induced Sprague-Dawley rat assessed as increased joint compression thresholds at 0.3 to 3 mg/kg, po administered for 1 day and measured after 2 to 4 hrs. Type of series: functional, organism-based. Conditions: dose 0.3-3 mg/kg. The procedure, abridged:
as §2

For another series, the system named is Mus musculus. The series is described as follows: Antinociceptive activity in C57BL6/J mouse assessed as effect in catalepsy at 1 to 10 mg/kg, po administered for 4 hrs. Type of series: functional, organism-based. As to conditions: dose 1-10 mg/kg. Summed up: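 Male C57BL/6J mice, 7 weeks old, n = 8/group, dosed orally at 1 or 10 mg/kg in PEG 300 (4 ml/kg). Tetrad tested 4 h postdose: locomotor activity, tail-immersion thermal nociception, catalepsy (assessed 60 s), body temperature. Means ± S.E.M. versus vehicle.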

Consider one compound from ChEMBL document CHEMBL5653606 (J Pharmacol Exp Ther, 2011).

The source made the active and inactive calls.

The term inhibition denotes the drop in the measured response relative to a control, in per cent. As for `O=C(Nc1cccnn1)N1CCC(=Cc2cccc(Oc3ccc(C(F)(F)F)cn3)c2)CC1`, the inhibition result in series [1], in series [2] and in [6] was “Active” in each case. Besides, in [3], the concentration at 4 h amounted to 540 nM. Besides, the inhibition in series [4] is 98%. Also, the concentration in series [5] worked out at 38.9 nM. In addition, the result with Rattus norvegicus [7] was inactive. Moreover, the result with Rattus norvegicus [8] was Active. Also, the Activity entry with Mus musculus is “Non-Toxic”.
